Usually IC50 stands for the midpoint of a concentration-inhibition curve.

Active and inactive are the calls of the source. No cut-off for these calls is given here.

Assay [1] has as its system NCI-H460. Nature of the assay: Cytotoxicity against human NCI-H460 cells after 72 hrs by MTT assay. It counts as functional, cell-based. The note with it: NCI-H460, 72 h. The method, boiled down:
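H460 cells grown in RPMI 1640 with 5% FBS at 37 °C, 10% CO2, treated 24 h after seeding. Compounds in DMSO diluted into medium at final 100, 33.3, 11.1 and 3.7 μg/mL for 72 h. MTT (5 mg/mL in 0.9% NaCl) added for 3 h, formazan dissolved in DMSO and read at 570 nm; IC50 derived.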
(Formazan colour is commonly taken as a measure of viable cells.)

The subject of assay [2] is NCI-H460. Nature of the assay: Induction of apoptosis in human NCI-H460 cells assessed as early apoptotic cells at 20 uM after 6 hrs by annexinV-propidium iodide staining based flow cytometric analysis relative to control. The format is functional. The method, boiled down:
(§1)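 H460 cells plated for 6 h, then treated with 5, 10 or 20 μM. Cells washed, trypsin-EDTA detached and resuspended in PBS, then stained with annexin V and propidium iodide plus RNase and 0.1% Triton X-100 for 30 min at 37 °C before flow cytometry. Figure legend gives 6 h incubation.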
(In general: Flow cytometry measures light scatter and fluorescence of single cells or particles in a stream.)

Assay [3] deals with NCI-H460. Nature of the assay: Decrease in p53 expression in human NCI-H460 cells at 20 uM after 12 hrs by Western blot analysis. It counts as functional, cell-based. An outline of the steps: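 H460 cells exposed to 20 μM for varying times, or to a range of concentrations for 12 h. Lysates made in Tris-HCl pH 7.4/NaCl/NP40/SDS buffer with protease and phosphatase inhibitors, then probed for p53 by Western blot with chemiluminescent detection; bands quantified by densitometry.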
For orientation: In western blotting, separated proteins are transferred to a membrane and probed.

Assay [4] deals with NCI-H460. Nature of the assay: Induction of apoptosis in human NCI-H460 cells assessed as non-viable necrotic cells at 10 uM after 6 hrs by annexinV-propidium iodide staining based flow cytometric analysis relative to control. The format is functional. The method, boiled down:
as §1

The test system of assay [5] is NCI-H460. Nature of the assay: Induction of apoptosis in human NCI-H460 cells assessed as early apoptotic cells at 5 uM after 6 hrs by annexinV-propidium iodide staining based flow cytometric analysis relative to control. The format is functional. An outline of the steps:
as §1

Assay [6] deals with NCI-H460. Nature of the assay: Induction of apoptosis in human NCI-H460 cells assessed as viable cells at 5 uM after 6 hrs by annexinV-propidium iodide staining based flow cytometric analysis relative to control. The format is functional. Conditions: NCI-H460, 6 h, read-out: Activity. The method, boiled down:
as §1

The subject of assay [7] is NCI-H460. Nature of the assay: Induction of apoptosis in human NCI-H460 cells assessed as viable cells at 20 uM after 6 hrs by annexinV-propidium iodide staining based flow cytometric analysis relative to control. It counts as functional. The note with it: NCI-H460, 6 h, read-out: Activity. An outline of the steps: as §1
In assay [8] the test system is NCI-H460. Nature of the assay: Induction of CHOP mRNA expression in human NCI-H460 cells at 20 uM after 12 hrs by real time quantitative PCR analysis. The format is functional, cell-based. An outline of the steps:
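H460 cells exposed to a concentration range for 6 or 12 h. CHOP mRNA measured by RT-PCR/qPCR and normalized to β-actin.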

The subject of assay [9] is NCI-H460. Nature of the assay: Induction of apoptosis in human NCI-H460 cells assessed as non-viable necrotic cells at 20 uM after 6 hrs by annexinV-propidium iodide staining based flow cytometric analysis relative to control. The format is functional. The method, boiled down: as §1
Assay [10] concerns NCI-H460. Nature of the assay: Induction of apoptosis in human NCI-H460 cells at 5 to 30 uM after 24 hrs by flow cytometric analysis. It counts as functional, cell-based.
Assay [11] has as its system NCI-H460. As to the kind of experiment: Induction of CHOP protein expression in human NCI-H460 cells at 20 uM after 6 to 24 hrs by Western blot analysis. The format is functional, cell-based. An outline of the steps: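 H460 cells treated for 6–24 h, or across a range of concentrations. CHOP protein measured by Western blot, densitometry expressed as percent of control; Student's t test.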

The subject of assay [12] is NCI-H460. As to the kind of experiment: Induction of apoptosis in human NCI-H460 cells assessed as activation of caspase 9 activation at 20 uM after 24 hrs by Western blot analysis. It counts as functional, cell-based.
For assay [13], the system named is NCI-H460. Nature of the assay: Induction of apoptosis in human NCI-H460 cells assessed as late apoptotic cells at 10 uM after 6 hrs by annexinV-propidium iodide staining based flow cytometric analysis relative to control. It counts as functional. An outline of the steps:
as §1

For assay [14], the system named is NCI-H460. Nature of the assay: Induction of apoptosis in human NCI-H460 cells assessed as late apoptotic cells at 5 uM after 6 hrs by annexinV-propidium iodide staining based flow cytometric analysis relative to control. It counts as functional. The method, boiled down: as §1
The subject of assay [15] is NCI-H460. Nature of the assay: Induction of GRP78 mRNA expression in human NCI-H460 cells at 5 to 20 uM after 3 hrs by real time quantitative PCR analysis. The format is functional, cell-based. An outline of the steps: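 H460 cells treated across a concentration range for 3 h. GRP78 mRNA quantified by RT-qPCR, normalized to β-actin and expressed as percent of vehicle.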

Assay [16] deals with NCI-H460. As to the kind of experiment: Cytotoxicity against human NCI-H460 cells assessed as reduction of cell viability at 5 to 20 uM after 24 hrs by CellTiter-Glo analysis. The format is functional, cell-based. An outline of the steps: (§2)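 H460 cells (5 × 10^3/well) seeded overnight, then given fresh medium containing compound from DMSO stock (final 5, 10, 20 μM; 2.5–30 μM in the figure) for 24 h. Viability measured with CellTiter-Glo and expressed as percent of vehicle-treated cells; Student's t test.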

For assay [17], the system named is NCI-H460. As to the kind of experiment: Induction of GRP78 protein expression in human NCI-H460 cells at 5 to 20 uM after 3 hrs by Western blot analysis. It counts as functional, cell-based. An outline of the steps: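 H460 cells treated for 3 h; GRP78 protein detected by Western blot with actin as loading control.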
The test system of assay [18] is NCI-H460. Nature of the assay: Induction of XBP-1 protein expression level in human NCI-H460 cells at 5 to 20 uM after 6 hrs by Western blot analysis. The format is functional, cell-based. The method, boiled down:
(§3)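 H460 cells exposed to 20 μM for varying times, or to a range of concentrations for 6 h. ATF-4 and XBP-1 protein measured by Western blot with actin as loading control.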

Assay [19] has as its system NCI-H460. Nature of the assay: Induction of ATF-4 protein expression level in human NCI-H460 cells at 5 to 20 uM after 6 hrs by Western blot analysis. It counts as functional, cell-based. An outline of the steps: as §3
Assay [20] relates to NCI-H460. As to the kind of experiment: Induction of apoptosis in human NCI-H460 cells assessed as late apoptotic cells at 20 uM after 6 hrs by annexinV-propidium iodide staining based flow cytometric analysis relative to control. It counts as functional. The method, boiled down:
as §1

Assay [21] relates to NCI-H460. As to the kind of experiment: Induction of apoptosis in human NCI-H460 cells assessed as activation of caspase 3 activity at 20 uM after 24 hrs by Western blot analysis. It counts as functional, cell-based.
Assay [22] relates to NCI-H460. As to the kind of experiment: Cytotoxicity against human NCI-H460 cells assessed as cell viability at 20 uM after 24 hrs by CellTiter-Glo analysis. The format is functional. The note with it: NCI-H460, 24 h, read-out: Activity. An outline of the steps: as §2
Assay [23] deals with NCI-H460. As to the kind of experiment: Induction of apoptosis in human NCI-H460 cells assessed as viable cells at 10 uM after 6 hrs by annexinV-propidium iodide staining based flow cytometric analysis relative to control. The format is functional. Conditions: NCI-H460, 6 h, read-out: Activity. The method, boiled down:
as §1

Assay [24] deals with NCI-H460. As to the kind of experiment: Induction of apoptosis in human NCI-H460 cells at 20 uM after 6 hrs by flow cytometric analysis. The format is functional. An outline of the steps: as §1
Assay [25] has as its system NCI-H460. Nature of the assay: Induction of apoptosis in human NCI-H460 cells assessed as non-viable necrotic cells at 5 uM after 6 hrs by annexinV-propidium iodide staining based flow cytometric analysis relative to control. It counts as functional. The method, boiled down: as §1
Assay [26] has as its system NCI-H460. As to the kind of experiment: Induction of apoptosis in human NCI-H460 cells assessed as early apoptotic cells at 10 uM after 6 hrs by annexinV-propidium iodide staining based flow cytometric analysis relative to control. It counts as functional. An outline of the steps:
as §1

For assay [27], the system named is NCI-H460. As to the kind of experiment: Cytotoxicity against human NCI-H460 cells assessed as reduction of cell viability at 5 to 30 uM after 24 hrs by CellTiter-Glo analysis. The format is functional, cell-based. The method, boiled down:
as §2

Assay [28] has as its target Transcription factor Jun (Homo sapiens) (UniProt P05412). As to the kind of experiment: Induction of c-Jun phosphorylation in human NCI-H460 cells at 20 uM after 12 hrs by Western blot analysis. The format is cell-based. The method, boiled down: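 H460 cells cultured in RPMI 1640 with 5% heat-inactivated FBS at 37 C, 10% CO2; exposed to 20 μM for a time course. Lysed at 0 C in Tris-HCl pH 7.4 buffer with NP40, SDS, and protease/phosphatase inhibitors. Phospho-c-Jun detected by Western blot with chemiluminescence, actin as loading control; band density quantified.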

Sequence of Transcription factor Jun (Homo sapiens) (P05412 whole entry): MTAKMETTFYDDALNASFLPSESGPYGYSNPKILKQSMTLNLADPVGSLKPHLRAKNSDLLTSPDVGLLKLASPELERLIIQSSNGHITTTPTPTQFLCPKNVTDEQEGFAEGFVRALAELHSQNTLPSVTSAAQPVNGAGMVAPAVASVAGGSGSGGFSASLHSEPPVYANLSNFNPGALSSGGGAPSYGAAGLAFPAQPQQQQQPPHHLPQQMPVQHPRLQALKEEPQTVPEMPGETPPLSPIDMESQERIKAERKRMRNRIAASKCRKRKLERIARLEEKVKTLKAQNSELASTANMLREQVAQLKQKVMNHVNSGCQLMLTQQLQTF

Molecule `O=C(/C=C/c1ccccc1Br)/C=C/c1ccccc1Br` had an IC50 in assay [1] of 5.78 µM. This counts as single-digit micromolar.

`COc1cc(/C=C/C(=O)CC(=O)/C=C/c2ccc(O)c(OC)c2)ccc1O` [CURCUMIN]: the Activity is reported as 12.02% in [2]; 0.23% in assay [4]; 7.97% in [5]; 0.32% in [9]; 2.06% in assay [13]; 3.66% in assay [14]. The Activity in assay [20] is listed as 4.06%; in [24], 12.02%; in [25], 0.46%; in assay [26], 8.57%. Moreover, the result in [3], in [8], in [10], in assay [11], in assay [12] and in assay [15] was inactive. The result in assay [16], in assay [17], in assay [18], in [19], in [21] and in [27] was inactive. In assay [28], the outcome was inactive. In [6], the viability at 5 µM was determined as 87.9%. Besides, the viability at 20 µM was 83.6% in assay [7] and 70% in assay [22]. This molecule had an IC50 in assay [1] of 20.3 µM. Besides, the viability at 10 µM in [23] is 89.2%.

With `CN(C)CCCOc1ccc(/C=C2\CC/C(=C\c3ccc(OCCCN(C)C)cc3)C2=O)cc1`, it took 8.31 µM to reach half-maximal inhibition in assay [1] (IC50).

(Values after ChEMBL document CHEMBL1781992, “A novel monocarbonyl analogue of curcumin, (1E,4E)-1,5-bis(2,3-dimethoxyphenyl)penta-1,4-dien-3-one, induced cancer cell H460 apoptosis via activation of endoplasmic reticulum stress signaling pathway” (J Med Chem, 2011).)
